Data reported in ChEMBL document CHEMBL3217620, “Relative impact of 3- and 5-hydroxyl groups of cytosporone B on cancer cell viability” (Medchemcomm, 2013).
Activity calls are given as the source filed them. The rule behind the calls is not given here.

What was measured:
[1] = molecular target: Nuclear receptor subfamily 4immunitygroup A member 1 (Homo sapiens) (UniProt P22736); assay: Binding affinity to human recombinant N-terminal His6-tagged NR4A1 LBD expressed in Escherichia coli BL21 at 100 uM by NMR spectroscopy
Chain of Nuclear receptor subfamily 4immunitygroup A member 1 (Homo sapiens) (P22736 whole entry, the tested form may be a part): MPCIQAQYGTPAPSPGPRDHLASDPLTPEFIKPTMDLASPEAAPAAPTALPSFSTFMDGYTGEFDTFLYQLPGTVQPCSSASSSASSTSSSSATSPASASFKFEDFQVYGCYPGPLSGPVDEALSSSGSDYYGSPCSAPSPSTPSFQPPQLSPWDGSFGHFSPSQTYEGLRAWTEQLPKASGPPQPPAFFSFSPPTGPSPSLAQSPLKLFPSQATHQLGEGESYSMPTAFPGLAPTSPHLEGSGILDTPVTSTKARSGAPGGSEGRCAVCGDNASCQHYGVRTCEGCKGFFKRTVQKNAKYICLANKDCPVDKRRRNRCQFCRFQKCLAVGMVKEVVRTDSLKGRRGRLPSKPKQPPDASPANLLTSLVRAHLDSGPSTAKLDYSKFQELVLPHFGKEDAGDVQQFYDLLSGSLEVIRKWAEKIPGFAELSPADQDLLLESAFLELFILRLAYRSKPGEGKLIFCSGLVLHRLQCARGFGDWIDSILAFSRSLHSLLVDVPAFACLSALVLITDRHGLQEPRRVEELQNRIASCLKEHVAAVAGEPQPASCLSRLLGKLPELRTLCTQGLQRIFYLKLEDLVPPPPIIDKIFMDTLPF

[2] = tested on: NCI-H460; assay: Induction of apoptosis in human H460 cells assessed as PARP cleavage at 10 uM after 8 hrs by SDS-PAGE; type: functional, cell-based
Summary of the method: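 H460 cells in serum-free RPMI-1640, attached 12 h, then given 10 μM compound for 8 h. Lysed in Tris-HCl pH 7.9 buffer with NaCl, EDTA, Triton X-100 and protease inhibitors. Run on 12% SDS-PAGE, blotted to nitrocellulose, probed overnight at 4 °C with rabbit polyclonal anti-PARP, then HRP anti-rabbit IgG. ECL detection; β-actin reprobe as loading control.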

[3] = tested on: NCI-H460; assay: Induction of apoptosis in human H460 cells assessed as DNA fragmentation at 10 uM after 8 hrs by DAPI staining-based confocal microscopy relative to control; type: functional
Summary of the method: (§1)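 H460 cells in serum-free RPMI-1640 on coverslips, attached 12 h, given 10 μM compound for 8 h. Fixed in 3.7% paraformaldehyde, permeabilized in 0.3% Triton X-100/PBS, blocked in 3% BSA, DAPI-stained and viewed by fluorescence microscopy. Cells with nuclear fragmentation and/or chromatin condensation scored in 300-cell fields; mean of triplicates ± SD.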

[4] = tested on: BGC-823; assay: Induction of apoptosis in human BGC823 cells assessed as procaspase9 cleavage at 15.5 uM after 48 hrs; type: functional
[5] = tested on: BGC-823; assay: Induction of apoptosis in human BGC823 cells assessed as mitochondrial cytochrome c release at 15.5 uM after 48 hrs; type: functional
[6] = tested on: BGC-823; assay: Induction of apoptosis in human BGC823 cells assessed as nuclear DNA condensation at 15.5 uM after 48 hrs; type: functional
[7] = molecular target: Nuclear receptor subfamily 4immunitygroup A member 1 (Homo sapiens) (UniProt P22736); assay: Induction of translocation of NR4A1 from nucleus to cytoplasm in human H460 cells at 10 uM after 8 hrs by DAPI staining-based confocal microscopy relative to control; type: cell-based
Summary of the method: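 Serum-starved H460 cells grown overnight on coverslips, treated 8 h with 10 µM compound or vehicle. Fixed (3.7% paraformaldehyde), permeabilized (0.3% Triton X-100, 10 min), blocked in 3% BSA. Stained with rabbit monoclonal anti-NR4A1 and Alexa Fluor 594 anti-rabbit IgG, nuclei with DAPI. Overlaid confocal images used to judge NR4A1 localization.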

[8] = tested on: NCI-H460; assay: Induction of apoptosis in human H460 cells assessed as chromatin condensation at 10 uM after 8 hrs by relative to control; type: functional; summary of the method: as §1
[9] = tested on: LNCaP; assay: Cytotoxicity against human LNCAP cells at 20 uM after 72 hrs by MTT assay; type: functional
Summary of the method: (§2)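 LNCaP cells at 5×10^3/well in RPMI-1640 with 10% FBS, attached 24 h. Treated 72 h with compound at 1–20 µM or DMSO alone (0.2% final). Viability by MTT per kit protocol. Points are means of six replicates ± SD; IC₅₀ interpolated from dose–response curves.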

[10] = molecular target: Nuclear receptor subfamily 4immunitygroup A member 1 (Homo sapiens) (UniProt P22736); assay: Binding affinity to NR4A1 (unknown origin) at 0.1 uM by luciferase reporter gene assay relative to control
[11] = Cytotoxicity against human H460 cells after 72 hrs by MTT assay; type: functional, cell-based; conditions: NCI-H460, 72 h
Summary of the method: (§3)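 NCI-H460 NSCLC cells, […] exponentially growing cells/well, seeded and left overnight. Compound added at 0.1, 1.0 and 10 μM (vehicle DMSO, 0.1% final) in RPMI-1640 with 10% FBS for 72 h. MTT then added at 0.5 mg/mL for 4 h, formazan dissolved in DMSO, absorbance read at 490 nm.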

[12] = Cytotoxicity against human H460 cells at 20 uM after 72 hrs by MTT assay; type: functional; conditions: NCI-H460, 72 h
[13] = Cytotoxicity against human H460 cells assessed as cell viability at 10 uM after 72 hrs by MTT assay; type: functional; conditions: NCI-H460, 72 h, read-out: Activity; summary of the method: as §3
[14] = tested on: LNCaP; assay: Cytotoxicity against human LNCAP cells after 72 hrs by MTT assay; type: functional, cell-based; summary of the method: as §2
[15] = molecular target: Nuclear receptor subfamily 4immunitygroup A member 1 (Homo sapiens) (UniProt P22736); assay: Binding affinity to human recombinant N-terminal His6-tagged NR4A1 LBD expressed in Escherichia coli BL21 by isothermal titration calorimetry
[16] = molecular target: Nuclear receptor subfamily 4immunitygroup A member 1 (Homo sapiens) (UniProt P22736); assay: Binding affinity to human recombinant N-terminal His6-tagged NR4A1 LBD expressed in Escherichia coli BL21 at 50 uM by NMR spectroscopy
[17] = tested on: LNCaP; assay: Cytotoxicity against human LNCAP cells after 72 hrs; type: functional, cell-based
[18] = Cytotoxicity against human H460 cells after 48 hrs by MTT assay; type: functional, cell-based; conditions: NCI-H460, 48 h

Row | Activity [1] | Activity [7] | Ratio [10] | Activity [15] | Activity [16] | Structure (SMILES) | Activity [2] | fold change (FC) [3] | Activity [4] [%] | Activity [5] [%] | Activity [6] [%] | fold change (FC) [8] | inhibition at 20 µM [9] [%] | IC50 [11] [µM] | inhibition at 20 µM [12] [%] | viability at 10 µM [13] [%] | IC50 [14] [µM] | IC50 [17] [µM] | IC50 [18] [µM]
1 | Active | Active | 12.5 | – | – | CCCCCCCC(=O)c1c(O)cc(O)cc1CC(=O)OCC [CYTOSPORONE B] | Active | 4.4 | 63 | 63 | 63 | 4.4 | 76 | 15.3 | 88 | 50 | 13.4 | – | –
2 | – | inactive | – | inactive | inactive | CCCCCCCC(=O)c1c(CC(=O)OCC)cc(OC)cc1OC | Active | – | – | – | – | – | 14 | > 20 | 11 | 24 | – | – | –
3 | – | Active | – | – | Active | CCCCCCCC(=O)c1c(O)cc(OC)cc1CC(=O)OCC | Active | 5.1 | – | – | – | 5.1 | 80 | 15.9 | 75 | 22 | 11.4 | – | –
4 | – | Active | – | – | – | FC(F)(F)c1ccc(C(c2c[nH]c3ccccc23)c2c[nH]c3ccccc23)cc1 | Active | 3.7 | – | – | – | 3.7 | 97 | 4.6 | – | 90 | 9.7 | 5 | 7.7
